In ChEMBL document CHEMBL1146037, “Design and discovery of a novel dipeptidyl-peptidase IV (CD26)-based prodrug approach” (J Med Chem, 2006):
Active and inactive are the calls of the source. No cut-off for these calls is given here.

How the values were obtained:
[1] = test system: CCRF-CEM; test: Antiviral activity against HIV2 assessed as inhibition of HIV2-induced cytopathicity in CEM cells; assay type: functional, cell-based
In short: (§1)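 CEM and MT-4 cell cultures infected with HIV-1 or HIV-2, with compounds diluted into culture medium from DMSO stocks. Antiviral activity is read at day 4 post-infection and reported as EC50.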

[2] = test system: CCRF-CEM; test: Antiviral activity against HIV1 assessed as inhibition of HIV1-induced cytopathicity in CEM cells; assay type: functional, cell-based; conditions: Homo sapiens; in short: as §1
[3] = test system: MT4; test: Antiviral activity against HIV1 assessed as inhibition of HIV1-induced cytopathicity in MT4 cells; assay type: functional, cell-based; conditions: Homo sapiens; in short: as §1
[4] = test system: MT4; test: Antiproliferative activity against human MT4 cell line; assay type: functional
In short: (§2)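 Cytostatic assay: compounds made up as DMSO stocks and diluted in culture medium. CC50 is the concentration that inhibits MT-4 or CEM cell proliferation by 50%.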

[5] = test system: CCRF-CEM; test: Antiproliferative activity against human CEM cell line; assay type: functional; in short: as §2
[6] = test system: MT4; test: Antiviral activity against HIV2 assessed as inhibition of HIV2-induced cytopathicity in MT4 cells; assay type: functional, cell-based; in short: as §1
[7] = target: T1, Dipeptidyl peptidase 4 (Homo sapiens, UniProt P27487); test: Conversion of prodrug to parent drug NAP-TSAO-T catalyzed by CD26 after 4 hrs; assay type: ADME; parameters: concentration or dose not given beside the values
[8] = target: T1, Dipeptidyl peptidase 4; test: Conversion of prodrug to parent drug NAP-TSAO-T catalyzed by CD26 after 24 hrs; assay type: ADME; parameters: concentration or dose not given beside the values
[9] = target: T1, Dipeptidyl peptidase 4; test: Conversion of prodrug to parent drug NAP-TSAO-T catalyzed by CD26 after 1 hr; assay type: ADME; parameters: concentration or dose not given beside the values
[10] = target: Human immunodeficiency virus type 1 reverse transcriptase (Human immunodeficiency virus 1, UniProt Q72547); test: Inhibition of recombinant HIV1 reverse transcriptase
[11] = species on record: Homo sapiens; test: Inhibition of human serum-catalyzed prodrug Val-Pro-NAP-TSAO-T conversion to parent drug NAP-TSAO-T; assay type: organism-based
[12] = species on record: Bos taurus; test: Inhibition of bovine serum-catalyzed prodrug Val-Pro-NAP-TSAO-T conversion to parent drug NAP-TSAO-T; assay type: organism-based; conditions: cattle
[13] = target: T1, Dipeptidyl peptidase 4; test: Inhibition of CD26-catalyzed GlyPro-pNA hydrolysis

T1 sequence (P27487 whole entry): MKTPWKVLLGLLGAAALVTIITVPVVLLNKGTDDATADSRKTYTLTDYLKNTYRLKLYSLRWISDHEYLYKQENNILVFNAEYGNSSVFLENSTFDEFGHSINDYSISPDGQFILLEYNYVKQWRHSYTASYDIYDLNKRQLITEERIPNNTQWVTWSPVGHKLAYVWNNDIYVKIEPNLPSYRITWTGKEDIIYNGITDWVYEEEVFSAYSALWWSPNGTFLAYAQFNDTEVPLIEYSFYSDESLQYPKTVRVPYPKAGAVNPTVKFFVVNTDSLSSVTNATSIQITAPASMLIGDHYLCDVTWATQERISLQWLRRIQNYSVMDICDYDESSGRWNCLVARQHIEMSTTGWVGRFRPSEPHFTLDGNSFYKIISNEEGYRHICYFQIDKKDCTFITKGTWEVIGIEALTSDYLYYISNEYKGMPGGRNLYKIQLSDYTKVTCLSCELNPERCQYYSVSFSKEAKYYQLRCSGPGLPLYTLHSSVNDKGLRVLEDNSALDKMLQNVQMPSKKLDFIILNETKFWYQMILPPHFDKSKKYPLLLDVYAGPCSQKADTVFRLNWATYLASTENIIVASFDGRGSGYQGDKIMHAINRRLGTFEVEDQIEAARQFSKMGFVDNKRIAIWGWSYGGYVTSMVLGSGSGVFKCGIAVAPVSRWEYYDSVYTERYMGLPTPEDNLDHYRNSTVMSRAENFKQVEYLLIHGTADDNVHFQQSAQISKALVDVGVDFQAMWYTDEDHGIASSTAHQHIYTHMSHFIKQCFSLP

| Compound | EC50 [2] [nM] | Activity [7] [%] | Activity [8] [%] | Activity [9] [%] | IC50 [10] [µM] | Inhibition [11] [%] | Inhibition [12] [%] | Activity [13] | Activity [1] | EC50 [3] [nM] | CC50 [4] [µM] | CC50 [5] [µM] | Activity [6] |
| --- | --- | --- | --- | --- | --- | --- | --- | --- | --- | --- | --- | --- | --- |
| Cc1cn(C2OC(CO[Si](C)(C)C(C)(C)C)C3(OS(=O)(=O)C=C3N)C2O[Si](C)(C)C(C)(C)C)c(=O)n(CCCNC(=O)[C@@H]2CCCN2C(=O)[C@@H](N)Cc2ccccc2)c1=O (some centres not stated) | 100 | 37 | 58 | – | – | – | – | – | inactive | 200 | 19 | 14 | inactive |
| Cc1cn(C2OC(CO[Si](C)(C)C(C)(C)C)C3(OS(=O)(=O)C=C3N)C2O[Si](C)(C)C(C)(C)C)c(=O)n(CCCNC(=O)[C@H]2CCCN2C(=O)[C@@H](N)C(C)C)c1=O (some centres not stated) | 90 | 2.2 | 4.2 | 0 | 22 | – | – | – | inactive | 490 | 22 | 11 | inactive |
| Cc1cn(C2OC(CO[Si](C)(C)C(C)(C)C)C3(OS(=O)(=O)C=C3N)C2O[Si](C)(C)C(C)(C)C)c(=O)n(CCCNC(=O)[C@H](C)NC(=O)[C@@H](N)C(C)C)c1=O (some centres not stated) | 80 | 6.5 | 35 | 0 | 5.4 | – | – | – | inactive | 230 | 22 | 11 | inactive |
| Cc1cn(C2OC(CO[Si](C)(C)C(C)(C)C)C3(OS(=O)(=O)C=C3N)C2O[Si](C)(C)C(C)(C)C)c(=O)n(CCCNC(=O)[C@H](Cc2ccccc2)NC(=O)[C@@H](N)C(C)C)c1=O (some centres not stated) | 90 | 0 | 0 | 0 | 6.8 | – | – | – | inactive | 260 | 14 | 10 | inactive |
| CC[C@H](C)[C@H](N)C(=O)N1CCCC1 | – | – | – | – | – | > 80 | > 80 | – | – | – | – | – | – |
| Cc1cn([C@@H]2O[C@H](CO[Si](C)(C)C(C)(C)C)[C@@]3(OS(=O)(=O)C=C3N)[C@H]2O[Si](C)(C)C(C)(C)C)c(=O)n(CCCN)c1=O | 140 | – | – | – | – | – | – | – | inactive | 520 | 14 | 12 | inactive |
| Cc1cn(C2OC(CO[Si](C)(C)C(C)(C)C)C3(OS(=O)(=O)C=C3N)C2O[Si](C)(C)C(C)(C)C)c(=O)n(CCCNC(=O)[C@@H](N)C(C)C)c1=O (some centres not stated) | 60 | – | – | – | 6.7 | – | – | – | inactive | 300 | 8.2 | 9.6 | inactive |
| Cc1cn(C2OC(CO[Si](C)(C)C(C)(C)C)C3(OS(=O)(=O)C=C3N)C2O[Si](C)(C)C(C)(C)C)c(=O)n(CCCNC(=O)CNC(=O)[C@@H](N)C(C)C)c1=O (some centres not stated) | 50 | 0 | 0 | 0 | 3.8 | – | – | – | inactive | 140 | 9.9 | 10 | inactive |
| Cc1cn(C2OC(CO[Si](C)(C)C(C)(C)C)C3(OS(=O)(=O)C=C3N)C2O[Si](C)(C)C(C)(C)C)c(=O)n(CCCNC(=O)[C@@H]2CCCN2C(=O)[C@@H](N)CC(=O)O)c1=O (some centres not stated) | 1100 | 7.9 | 30 | – | 7.2 | – | – | – | inactive | 1200 | 69 | ≥ 125 | inactive |
| Cc1cn(C2OC(CO[Si](C)(C)C(C)(C)C)C3(OS(=O)(=O)C=C3N)C2O[Si](C)(C)C(C)(C)C)c(=O)n(CCCNC(=O)[C@@H]2CCCN2C(=O)[C@@H](N)Cc2ccc(O)cc2)c1=O (some centres not stated) | 150 | 66 | 79 | 43 | 8.1 | – | – | – | inactive | 140 | 11 | 10 | inactive |
| Cc1cn(C2OC(CO[Si](C)(C)C(C)(C)C)C3(OS(=O)(=O)C=C3N)C2O[Si](C)(C)C(C)(C)C)c(=O)n(CCCNC(=O)[C@@H]2C[C@@H](O)CN2C(=O)[C@@H](N)C(C)C)c1=O (some centres not stated) | 400 | 18 | 43 | 4.1 | 16 | – | – | – | inactive | 410 | 10 | 15 | inactive |
| Cc1cn(C2OC(CO[Si](C)(C)C(C)(C)C)C3(OS(=O)(=O)C=C3N)C2O[Si](C)(C)C(C)(C)C)c(=O)n(CCCNC(=O)[C@@H]2CCCN2C(=O)[C@@H](N)CCC(=O)O)c1=O (some centres not stated) | 260 | 48 | 92 | – | – | – | – | – | inactive | 490 | 64 | 30 | inactive |
| Cc1cn(C2OC(CO[Si](C)(C)C(C)(C)C)C3(OS(=O)(=O)C=C3N)C2O[Si](C)(C)C(C)(C)C)c(=O)n(CCCNC(=O)[C@@H](NC(=O)[C@@H]2CCCN2C(=O)[C@@H](N)C(C)C)C(C)C)c1=O (some centres not stated) | 70 | – | – | – | 4.4 | – | – | – | inactive | 220 | 11 | 11 | inactive |
| Cc1cn(C2OC(CO[Si](C)(C)C(C)(C)C)C3(OS(=O)(=O)C=C3N)C2O[Si](C)(C)C(C)(C)C)c(=O)n(CCCNC(=O)[C@@H]2CCCN2C(=O)[C@@H](N)CC(N)=O)c1=O (some centres not stated) | 370 | 27 | 73 | – | 4 | – | – | – | inactive | 590 | 22 | 25 | inactive |
| Cc1cn(C2OC(CO[Si](C)(C)C(C)(C)C)C3(OS(=O)(=O)C=C3N)C2O[Si](C)(C)C(C)(C)C)c(=O)n(CCCNC(=O)[C@@H]2C[C@@H](OCc3ccccc3)CN2C(=O)[C@@H](N)C(C)C)c1=O (some centres not stated) | 90 | 0 | 0 | – | 28 | – | – | – | inactive | 270 | 2 | 2.1 | inactive |

The next lines start with results.

| EC50 [2] [nM] | Activity [7] [%] | Activity [8] [%] | Activity [9] [%] | IC50 [10] [µM] | Inhibition [11] [%] | Inhibition [12] [%] | Activity [13] | Compound | Activity [1] | EC50 [3] [nM] | CC50 [4] [µM] | CC50 [5] [µM] | Activity [6] |
| --- | --- | --- | --- | --- | --- | --- | --- | --- | --- | --- | --- | --- | --- |
| 350 | 0 | 0 | 0 | 4.8 | – | – | – | Cc1cn(C2OC(CO[Si](C)(C)C(C)(C)C)C3(OS(=O)(=O)C=C3N)C2O[Si](C)(C)C(C)(C)C)c(=O)n(CCCNC(=O)[C@@H]2[C@@H](O)[C@@H](O)CN2C(=O)[C@@H](N)C(C)C)c1=O (some centres not stated) | inactive | 770 | 46 | 51 | inactive |
| 160 | 85 | 99 | – | 4.7 | – | – | – | Cc1cn(C2OC(CO[Si](C)(C)C(C)(C)C)C3(OS(=O)(=O)C=C3N)C2O[Si](C)(C)C(C)(C)C)c(=O)n(CCCNC(=O)[C@@H]2CCCN2C(=O)[C@@H](N)CCCCN)c1=O (some centres not stated) | inactive | – | 87 | 47 | inactive |
| 190 | 0 | 0 | 0 | 4.6 | – | – | – | Cc1cn(C2OC(CO[Si](C)(C)C(C)(C)C)C3(OS(=O)(=O)C=C3N)C2O[Si](C)(C)C(C)(C)C)c(=O)n(CCCNC(=O)[C@H](CC(C)C)NC(=O)[C@@H](N)C(C)C)c1=O (some centres not stated) | inactive | 210 | 13 | 11 | inactive |
| 200 | 20 | 58 | 5 | 13 | – | – | – | Cc1cn(C2OC(CO[Si](C)(C)C(C)(C)C)C3(OS(=O)(=O)C=C3N)C2O[Si](C)(C)C(C)(C)C)c(=O)n(CCCNC(=O)[C@@H]2CCCN2C(=O)CN)c1=O (some centres not stated) | inactive | 390 | 13 | 51 | inactive |
| – | 0 | 0 | 0 | – | – | – | Not Active | Cc1cn(C2OC(CO[Si](C)(C)C(C)(C)C)C3(OS(=O)(=O)C=C3N)C2O[Si](C)(C)C(C)(C)C)c(=O)n(CCCNC(=O)[C@@H]2CCCN2C(=O)[C@@H](NC(=O)OCc2ccccc2)C(C)C)c1=O (some centres not stated) | – | – | – | – | – |
| 420 | 81 | 88 | – | – | – | – | – | Cc1cn(C2OC(CO[Si](C)(C)C(C)(C)C)C3(OS(=O)(=O)C=C3N)C2O[Si](C)(C)C(C)(C)C)c(=O)n(CCCNC(=O)[C@@H]2CCCN2C(=O)[C@H](C)N)c1=O (some centres not stated) | inactive | 300 | 20 | 19 | inactive |
| – | – | – | – | – | > 80 | > 80 | – | CC[C@H](C)[C@H](N)C(=O)N1CCC[C@H]1C(=O)N[C@H](C(=O)O)[C@@H](C)CC [DIPROTIN A] | – | – | – | – | – |
